Experimental data: ChEMBL document CHEMBL4831507, “Development of FABP4/5 inhibitors with potential therapeutic effect on type 2 Diabetes Mellitus” (Eur J Med Chem, 2021)
pIC50: −log10 of the molar value. Calls of active or inactive are those of the source. The calls are words filed in the database; no cut-off is given here.

biological target: T1, Fatty acid-binding protein, adipocyte (Homo sapiens, UniProt P15090); assay: Displacement of 1,8-ANS from FABP4 (unknown origin) incubated for 3 mins by fluorescence based analysis; conditions: not given
Method in brief: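 1,8-ANS displacement using purified recombinant FABP3, FABP4 or FABP5. Compound incubated with protein and 1,8-ANS in phosphate buffer for 3 min at room temperature. Fluorescence read at ex 370/em 470 nm. IC50 by nonlinear regression, mean ± SD of three independent experiments.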
Target sequence in this assay (P15090 whole entry): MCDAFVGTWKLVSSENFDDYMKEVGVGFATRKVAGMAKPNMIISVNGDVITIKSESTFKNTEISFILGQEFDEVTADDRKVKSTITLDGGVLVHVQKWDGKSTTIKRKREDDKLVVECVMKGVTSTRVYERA

pIC50 | Compound
5.33 | COc1c(-c2ccc(F)cc2)cc(S(=O)(=O)Nc2ccc(F)c(CC(=O)O)c2)c2ccccc12
5.32 | COc1c(-c2ccc(F)cc2Cl)cc(S(=O)(=O)Nc2ccc(F)c(CC(=O)O)c2)c2ccccc12
5.30 | COc1c(-c2ccc(F)c(Cl)c2)cc(S(=O)(=O)Nc2ccc(F)c(CC(=O)O)c2)c2ccccc12

More lines, now with the values behind:

Compound | pIC50
COc1c(-c2ccccc2F)cc(S(=O)(=O)Nc2ccc(F)c(CC(=O)O)c2)c2ccccc12 | 5.28
COc1c(-c2ccccc2O)cc(S(=O)(=O)Nc2ccc(F)c(CC(=O)O)c2)c2ccccc12 | 5.10
COc1c(-c2ccccc2C)cc(S(=O)(=O)Nc2ccc(F)c(CC(=O)O)c2)c2ccccc12 | 5.29
COc1c(-c2ccc(F)cc2C)cc(S(=O)(=O)Nc2ccc(F)c(C(=O)O)c2)c2ccccc12 | 5.58

tested on: 3T3-L1; assay: Cytotoxicity against mouse 3T3-L1 cells assessed as reduction in cell viability at 100 uM incubated for 24 hrs by CCK8 assay; format: cell-based; conditions: 3t3-l1, 24 h

Compound | Activity
COc1c(-c2ccc(F)cc2Cl)cc(S(=O)(=O)Nc2ccc(F)c(CC(=O)O)c2)c2ccccc12 | Non-Toxic

biological target: T1, Fatty acid-binding protein, adipocyte; assay: Displacement of 1,8-ANS from FABP4 (unknown origin) at 25 uM incubated for 3 mins by fluorescence based analysis relative to control; conditions: not given
Method in brief: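 Single-concentration percent inhibition in the 1,8-ANS displacement assay with FABP4. Compound incubated with protein and probe in phosphate buffer for 3 min at room temperature; fluorescence read at ex 370/em 470 nm.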
Target sequence in this assay (P15090 2-132 limits assumed): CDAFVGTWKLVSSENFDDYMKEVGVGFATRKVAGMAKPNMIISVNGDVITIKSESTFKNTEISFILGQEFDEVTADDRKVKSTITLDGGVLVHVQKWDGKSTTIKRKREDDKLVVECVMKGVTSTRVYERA

inhibition | Compound
95% | COc1c(-c2ccc(F)cc2)cc(S(=O)(=O)Nc2ccc(F)c(CC(=O)O)c2)c2ccccc12
90% | COc1c(-c2ccc(F)cc2Cl)cc(S(=O)(=O)Nc2ccc(F)c(CC(=O)O)c2)c2ccccc12
88% | COc1c(-c2ccc(F)c(Cl)c2)cc(S(=O)(=O)Nc2ccc(F)c(CC(=O)O)c2)c2ccccc12

The remaining lines, values behind:

Compound | inhibition
COc1c(-c2ccccc2F)cc(S(=O)(=O)Nc2ccc(F)c(CC(=O)O)c2)c2ccccc12 | 87%
COc1c(-c2ccccc2O)cc(S(=O)(=O)Nc2ccc(F)c(CC(=O)O)c2)c2ccccc12 | 86%
COc1c(-c2ccccc2C)cc(S(=O)(=O)Nc2ccc(F)c(CC(=O)O)c2)c2ccccc12 | 80%
COc1c(-c2ccc(F)cc2C)cc(S(=O)(=O)Nc2ccc(F)c(C(=O)O)c2)c2ccccc12 | 95%

tested on: 3T3-L1; assay: Anti-lipolytic activity in mouse 3T3-L1 cells assessed as inhibition of forskolin-stimulated glycerol release at 80 uM preincubated for 24 hrs followed by forskolin stimulation for 1 hr; format: functional, cell-based; conditions: time 25.0 hrs

Compound | Activity
COc1c(-c2ccc(F)cc2C)cc(S(=O)(=O)Nc2ccc(F)c(C(=O)O)c2)c2ccccc12 | inactive

tested on: not listed separately; assay: Metabolic stability in mouse liver microsomes assessed as half life at 0.1 uM preincubated for 10 mins followed by NADPH addition and measured for 60 mins by LC-MS/MS analysis; format: ADME, Microsome; conditions: time 70 min
Method in brief: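 Mouse liver microsomes 0.33 mg/mL in 0.1 M Tris pH 7.4 with 5 mM MgCl₂, 0.01% DMSO and 0.005% BSA. Compound final […]. Preincubated 10 min at 37 °C; reaction started with 1 mM NADPH. Samples at 0, 7, 17, 30 and 60 min quenched with cold methanol, then analysed by LC-MS/MS.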

half-life at 0.1 µM | Compound
1.7 h | COc1c(-c2ccc(F)cc2C)cc(S(=O)(=O)Nc2ccc(F)c(C(=O)O)c2)c2ccccc12

biological target: Fatty acid-binding protein 5 (Homo sapiens, UniProt Q01469); assay: Displacement of 1,8-ANS from FABP5 (unknown origin) incubated for 3 mins by fluorescence based analysis; conditions: not given
Sequence (Q01469 whole entry): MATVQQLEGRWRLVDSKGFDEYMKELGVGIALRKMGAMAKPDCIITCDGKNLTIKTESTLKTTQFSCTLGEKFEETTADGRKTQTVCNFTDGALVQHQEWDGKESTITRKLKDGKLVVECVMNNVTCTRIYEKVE

pIC50 | Compound
5.22 | COc1c(-c2ccc(F)cc2Cl)cc(S(=O)(=O)Nc2ccc(F)c(CC(=O)O)c2)c2ccccc12
5.11 | COc1c(-c2ccccc2C)cc(S(=O)(=O)Nc2ccc(F)c(CC(=O)O)c2)c2ccccc12
5.05 | COc1c(-c2ccc(F)cc2C)cc(S(=O)(=O)Nc2ccc(F)c(C(=O)O)c2)c2ccccc12
